How the values were obtained:
[1] = Permeability of the compound in PBS/ethanol at 1 mg/ml after 4 hrs by PAMPA; format: ADME; conditions: for Papp at 4 h, 1 mg/ml: PAMPA, read-out: permeability
In short: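 PAMPA-BBB: permeability (Pe) measured through a porcine brain lipid extract membrane, using PBS:EtOH (70:30) as the medium. The assay was validated against 15 commercial drugs by correlating measured with reported Pe values. Data are mean ± SD of three independent experiments.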

[2] = biological target: Cholinesterase (Homo sapiens, UniProt P06276); experiment: Inhibition of human serum BChE using butyrylthiocholine as substrate by Ellman method
In short: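 IC50 is the concentration giving 50% inhibition of human BuChE, reported as mean ± SEM of three independent experiments.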

[3] = biological target: T1, Acetylcholinesterase (Homo sapiens, UniProt P22303); experiment: Inhibition of human erythrocyte AChE using acetylthiocholine as substrate by Ellman method
[4] = biological target: T1, Acetylcholinesterase; experiment: Ratio of donepezil IC50 to compound IC50 for human erythrocyte AChE using acetylthiocholine as substrate by Ellman method
[5] = biological target: Cholinesterase (Equus caballus, UniProt P81908); experiment: Inhibition of equine BChE
Cholinesterase (Equus caballus, UniProt P81908), sequence (P81908 whole entry): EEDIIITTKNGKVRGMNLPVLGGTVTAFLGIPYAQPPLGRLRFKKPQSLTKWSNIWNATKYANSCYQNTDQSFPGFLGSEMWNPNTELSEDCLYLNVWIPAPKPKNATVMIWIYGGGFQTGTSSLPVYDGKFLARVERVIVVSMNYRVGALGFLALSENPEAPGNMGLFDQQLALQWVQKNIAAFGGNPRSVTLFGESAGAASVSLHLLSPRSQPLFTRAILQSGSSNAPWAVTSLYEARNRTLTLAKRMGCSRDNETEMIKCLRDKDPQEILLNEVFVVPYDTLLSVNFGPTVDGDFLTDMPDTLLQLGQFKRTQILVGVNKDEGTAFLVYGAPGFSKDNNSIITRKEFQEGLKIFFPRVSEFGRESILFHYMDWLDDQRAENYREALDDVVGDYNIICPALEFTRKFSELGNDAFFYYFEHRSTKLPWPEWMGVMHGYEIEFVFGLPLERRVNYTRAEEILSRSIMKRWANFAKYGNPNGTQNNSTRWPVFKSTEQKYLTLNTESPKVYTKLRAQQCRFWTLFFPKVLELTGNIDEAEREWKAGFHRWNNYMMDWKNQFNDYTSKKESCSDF

Cholinesterase (Homo sapiens, UniProt P06276), sequence (P06276 whole entry): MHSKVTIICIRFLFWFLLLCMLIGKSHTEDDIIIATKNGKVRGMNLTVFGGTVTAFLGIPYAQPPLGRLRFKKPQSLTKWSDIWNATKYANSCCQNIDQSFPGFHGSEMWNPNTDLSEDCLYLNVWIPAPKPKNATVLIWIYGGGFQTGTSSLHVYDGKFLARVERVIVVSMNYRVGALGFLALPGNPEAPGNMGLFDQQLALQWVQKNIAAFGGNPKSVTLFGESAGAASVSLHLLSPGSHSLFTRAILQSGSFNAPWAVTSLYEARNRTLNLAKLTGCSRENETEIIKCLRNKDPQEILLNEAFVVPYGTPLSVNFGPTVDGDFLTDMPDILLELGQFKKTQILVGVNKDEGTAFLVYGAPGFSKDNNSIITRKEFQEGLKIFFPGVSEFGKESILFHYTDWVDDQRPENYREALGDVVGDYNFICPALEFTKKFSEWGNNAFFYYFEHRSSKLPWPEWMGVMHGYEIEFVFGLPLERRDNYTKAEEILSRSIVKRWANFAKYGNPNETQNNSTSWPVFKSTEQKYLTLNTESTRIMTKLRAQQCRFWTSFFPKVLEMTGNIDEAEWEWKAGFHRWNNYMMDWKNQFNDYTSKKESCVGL
T1 sequence (P22303 whole entry): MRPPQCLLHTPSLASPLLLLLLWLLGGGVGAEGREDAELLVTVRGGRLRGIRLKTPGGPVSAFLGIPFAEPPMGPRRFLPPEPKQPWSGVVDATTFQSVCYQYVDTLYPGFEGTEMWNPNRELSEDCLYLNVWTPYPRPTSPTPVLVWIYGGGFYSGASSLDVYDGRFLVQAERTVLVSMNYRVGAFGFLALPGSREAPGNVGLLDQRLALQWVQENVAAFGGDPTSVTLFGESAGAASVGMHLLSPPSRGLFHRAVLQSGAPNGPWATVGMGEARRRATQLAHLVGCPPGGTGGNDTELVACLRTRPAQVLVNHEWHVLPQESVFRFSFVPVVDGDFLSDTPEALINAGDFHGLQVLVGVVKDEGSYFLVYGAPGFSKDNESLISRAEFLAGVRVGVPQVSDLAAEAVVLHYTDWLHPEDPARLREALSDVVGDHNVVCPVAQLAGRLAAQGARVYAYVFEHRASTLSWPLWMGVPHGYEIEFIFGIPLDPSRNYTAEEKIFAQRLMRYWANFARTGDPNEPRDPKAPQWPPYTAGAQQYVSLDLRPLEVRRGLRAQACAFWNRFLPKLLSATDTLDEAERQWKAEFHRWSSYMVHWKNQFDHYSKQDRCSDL

Row | Structure (SMILES) | Papp at 4 h, 1 mg/ml [1] | IC50 [2] | IC50 [3] | permeability ([1]; pampa, 4 h) | Ratio IC50 [4] | IC50 [5]
1 | N#Cc1c(N)nc(NCCCCC2CCN(Cc3ccccc3)CC2)c(C#N)c1-c1ccccc1 | 25.7 ×10⁻⁶ cm/s | 580 nM | 120 nM |  |  | 
2 | N#Cc1c(N)nc(NC2CCN(Cc3ccccc3)CC2)c(C#N)c1-c1ccccc1 |  | > 10000 nM | 8800 nM | ND(Insoluble) |  | 
3 | N#Cc1c(N)nc(NCCCC2CCN(Cc3ccccc3)CC2)c(C#N)c1-c1ccccc1 | 31.6 ×10⁻⁶ cm/s | 1500 nM | 240 nM |  |  | 
4 | N#Cc1cc(C#N)c(NCCC2CCN(Cc3ccccc3)CC2)nc1N | 14.4 ×10⁻⁶ cm/s | 260 nM | 220 nM |  |  | 
5 | N#Cc1c(N)nc(NCCC2CCN(Cc3ccccc3)CC2)c(C#N)c1-c1ccccc1 | 34 ×10⁻⁶ cm/s | 670 nM | 390 nM |  |  | 
6 | N#Cc1cc(C#N)c(NCCCC2CCN(Cc3ccccc3)CC2)nc1N | 20.8 ×10⁻⁶ cm/s | 6600 nM | 9.4 nM |  | 1.4 | 
7 | N#Cc1cc(C#N)c(N2CCCC2)nc1N |  |  |  |  |  | > 10000 nM
8 | N#Cc1cc(C#N)c(NC2CCN(Cc3ccccc3)CC2)nc1N | 17 ×10⁻⁶ cm/s | > 10000 nM | 3100 nM |  |  | 
9 | N#Cc1cc(C#N)c(NCCCCC2CCN(Cc3ccccc3)CC2)nc1N | 21.2 ×10⁻⁶ cm/s | 1700 nM | 70 nM |  |  | 

— ChEMBL document CHEMBL2086277, “Pyridonepezils, new dual AChE inhibitors as potential drugs for the treatment of Alzheimer's disease: synthesis, biological assessment, and molecular modeling” (Eur J Med Chem, 2012)
